# Hits are enriched below; roughly 2.6% of the tested compounds scored in any of these assays.
# NR2E3 ag-1 – activates human NR2E3 receptor; inhibition of corepressor binding, % at 3.98 µM; CHO-S Gal4-NCOR/VP16-NR2E3 two-hybrid, luciferase; AID 602229; Q9Y5X4; 360,000 tested, 0.35% active;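 active = inhibition above the mean of all tested compounds plus 3 SD, cut at about 70% in these data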;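 also: higher means lower luciferase signal from less NR2E3 corepressor binding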
# Target sequence (Q9Y5X4 whole entry, looked up, the tested form may be a part): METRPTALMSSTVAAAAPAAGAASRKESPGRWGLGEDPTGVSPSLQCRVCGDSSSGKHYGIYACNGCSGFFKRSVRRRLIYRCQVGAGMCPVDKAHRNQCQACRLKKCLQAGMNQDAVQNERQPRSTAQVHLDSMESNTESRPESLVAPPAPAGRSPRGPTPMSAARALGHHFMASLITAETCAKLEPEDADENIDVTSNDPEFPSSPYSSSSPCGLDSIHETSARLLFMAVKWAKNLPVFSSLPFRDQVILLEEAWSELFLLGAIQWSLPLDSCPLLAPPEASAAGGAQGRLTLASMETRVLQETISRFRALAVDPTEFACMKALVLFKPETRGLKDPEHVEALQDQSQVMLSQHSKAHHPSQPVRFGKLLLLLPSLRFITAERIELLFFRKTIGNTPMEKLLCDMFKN
# PG9 Ab binder – small molecules binding HIV-1 gp120 antibody PG9 | TR-FRET gp120-PG9 antibody binding | inhibition, % at 6.7 µM | 360,000 tested, 0.43% active; in the data active = inhibition above about 8.5%
# NR2E3 ag-2 – activates human photoreceptor nuclear receptor NR2E3 | Q9Y5X4 | GST-NR2E3/biotin-RetCOR TR-FRET, 1536-well | inhibition of corepressor binding, % at 4.78 µM | 320,000 tested, 0.12% active | AID 2300;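 active = percent inhibition above the cutoff of mean plus 3 SD of all tested compounds, set per screening campaign, cut at about 20% in these data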
#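 system = GST-tagged NR2E3 plus biotinylated RetCOR corepressor | input = 1.35 nM GST-NR2E3 | also added = 7 nM biotin-RetCOR | schedule = 5 h incubation at 4 °C | measured by = TR-FRET with europium anti-GST and streptavidin-D2, 340 nm excitation | read-out = percent loss of FRET ratio relative to control wells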
# rCAG RNA binder – binds r(CAG) RNA repeats | inhibition, % at 3 µM | 370,000 tested, 1.3% active | r(CAG) RNA repeat, TO-PRO-1 dye displacement fluorescence;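 active = inhibition above the plate cutoff, the mean of all test compounds on that plate plus 3 SD, cut at about 35% in these data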;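 also: higher means more dye released from RNA so lower well fluorescence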
# NR1D1 modulator – modulates human Rev-erb alpha binding to DNA; Rev-erbα–FITC-DNA binding, fluorescence polarization, 90 min; activity, % at 10 µM; 370,000 tested, 0.79% active; AID 1259318;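 active = activity above about 14%, limit read from the data; passing the limit was not always enough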
# Rev-erbA confirm – confirmation of modulators of human Rev-erb alpha DNA binding; 3,000 tested, 61% active; AID 1259319; activation, % at 25 µM; Rev-erb alpha FITC-DNA binding, fluorescence polarization, 90 min; shares compounds with NR1D1 modulator;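 active = activation at or above a set limit, or at least 3 SD above the negative control mean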
# RORg DNA counter – counter-screen for Rev-erb alpha modulators: RORgamma DNA binding; shares compounds with NR1D1 modulator; purified RORgamma protein-FITC-DNA binding, fluorescence polarization; IC50, µM; 910 tested, 8% active; AID 1259320;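 active = Compounds whose fitted half-maximal concentration for disrupting protein-DNA binding is below 10 micromolar; the record names Rev-erb in its text, so the target is in doubt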
# A number is an active result; . = inactive; / = no result shown.
SMILES,NR2E3 ag-1,PG9 Ab binder,NR2E3 ag-2,rCAG RNA binder,NR1D1 modulator,Rev-erbA confirm,others
Cc1nc2c(C)cccn2c(=O)c1NC(=O)c1cccs1,.,.,.,.,.,/,
CCc1nnc(NC(=O)CSc2nc(-c3ccccc3)cc(-c3ccc(OC)cc3)c2C#N)s1,.,.,.,.,48,43,
O=C(Nc1ccc(Oc2ccccc2)nc1)[C@H]1O[C@@H](n2ccc(=O)[nH]c2=O)[C@H](O)[C@@H]1O,.,.,/,.,20,.,
CC(C)(C=O)Cc1cc(C(C)(C)C)c(O)c(C(C)(C)C)c1,.,.,.,.,21.5,18.8,
COC(=O)C1=C(C)N(Cc2cccc(C(F)(F)F)c2)C(=NCc2ccc3c(c2)OCO3)NC1c1cccc(Cl)c1 (stereo not given),/,.,/,.,.,/,
Cc1cccc(CN2CCSCCS2(=O)=O)c1,/,.,/,.,.,/,
O=C(c1[nH]c(C(F)(F)F)nc1-c1ccccc1)N1CCN(C/C=C/c2ccccc2)CC1,.,.,/,.,.,/,
CCNC(=O)C[C@H]1CC[C@H]2[C@@H](COc3ccc(NC(=O)c4ccc5c(c4)OCO5)cc3C(=O)N2C)O1,/,/,/,.,141.2,47.6,RORg DNA counter=.
CCCCc1c(-c2ccccc2OC)ncn1Cc1cccc(F)c1,/,.,/,.,.,/,
COc1ccc(Sc2nc3ccccc3n3c(C(F)(F)F)nnc23)cc1,.,.,.,.,55.8,34.1,RORg DNA counter=.
COc1ccccc1C(=O)Nc1nnc(-c2ccc(F)cc2)s1,.,.,.,.,36,39,RORg DNA counter=.
Cc1cc(=O)oc2cc(OCC(=O)Nc3ccc(S(=O)(=O)N(C)C)cc3)ccc12,.,.,.,.,23,30,RORg DNA counter=.
Cc1ccc(C)c(NC(=S)N2CCN(c3cccc(C(F)(F)F)c3)CC2)c1,.,.,.,.,.,/,
CC12CN3CC(C)(CN(C1)C3c1ccc(Br)cc1)C2=O (stereo not given),.,.,.,.,.,/,
C=CCn1c(COc2ccc(Cl)cc2)nnc1SCC(=O)c1c(N)n(C)c(=O)n(C)c1=O,.,.,.,.,24,.,
CC(/C=C/c1ccccc1F)=N\NC(=O)c1cccc(F)c1,.,.,.,.,17,.,
CCC[C@H]1[C@@H](N(C)Cc2cccs2)CC[C@@]23CCCN2C(=O)CCC[C@@H]13,/,/,/,/,43,52,RORg DNA counter=.
COc1cc(C(=O)Nc2cccc(-c3nc4ncccc4o3)c2C)cc(OC)c1OC,.,.,.,.,.,/,
CC(C)(C)S(=O)(=O)N1Cc2ccc(CO)cc2[C@H]1CCO,.,.,/,.,.,/,
Cc1ccc(NC(=S)NC(=O)c2ccccc2)cc1NC(=S)NC(=O)c1ccccc1,.,.,/,.,21,.,
CCCn1cc(SCC(=O)NCC2CCCO2)c2ccccc21 (stereo not given),.,.,.,.,.,/,
COc1ccc(-n2nc(C(=O)NCC(=O)N3CCN(c4cccc(Cl)c4)CC3)c3ccccc3c2=O)c(OC)c1,.,.,.,.,31,.,
COC(=O)C1=C(C)N(Cc2ccccc2C(F)(F)F)C(=NCc2ccc3c(c2)OCO3)NC1c1cccc(Cl)c1 (stereo not given),/,.,/,.,.,/,
Cc1c(C#N)c(O)[nH]c(=O)c1N=Nc1ccc(Cl)c(C(=O)O)c1,.,.,.,.,.,/,
CCOC(=O)C1=CCN(S(=O)(=O)c2ccc(F)cc2)C1c1cccc(F)c1 (stereo not given),.,.,/,.,.,/,
SMILES,NR2E3 ag-1,PG9 Ab binder,NR2E3 ag-2,rCAG RNA binder,NR1D1 modulator,Rev-erbA confirm,others
O=C1C2C3C=CC(C3)C2C(=O)N1c1cccc(-c2nc3ccccc3o2)c1 (stereo not given),.,.,.,.,29,.,
Brc1ccc(-c2nn3c(-c4ccccc4)nnc3s2)cc1,/,/,/,.,34,71,RORg DNA counter=2.9
CCN(CC)c1ccc(/C=C2\C(=N)N3N=C(CC(=O)N4CCOCC4)SC3=NC2=O)cc1,.,.,.,.,37,22,
CCCCCC1NC(=O)NC1CCCCCC(=O)O (stereo not given),.,.,.,.,.,/,
COc1cc(CC(=O)Nc2cc(S(=O)(=O)N3CCOCC3)ccc2N2CCCC2)cc(OC)c1OC,.,.,/,.,.,/,
CCN(C[C@H]1N[C@@](CC)(C(=O)OC)[C@H]2C(=O)N(C)C(=O)[C@@H]12)C(=O)NC(C)C,.,.,/,.,.,/,
Nc1ccc(-c2c3ccc(=O)cc-3oc3cc(O)ccc23)cc1C(=O)O,.,.,.,.,187,240,RORg DNA counter=.
COc1ccc(-c2c(C#N)c(SCC(N)=O)nc3c2CCCC3)cc1,.,.,.,.,67.6,37.3,RORg DNA counter=.
COC(=O)c1c(NC(=S)NNS(=O)(=O)c2ccc(OC)cc2OC)sc2c1CCCCCC2,.,.,/,.,32,.,
COc1cc(C(=O)Nc2nc3ccc4nc(C)sc4c3s2)cc(OC)c1OC,.,.,.,.,115.1,.,
COc1ccc(-c2cc3ccc(OCC(C)=O)cc3oc2=O)cc1OC,.,.,.,.,19,.,
O=C(OCCN1C(=O)c2cccc3c(N4CCOCC4)ccc(c23)C1=O)c1ccc(Cl)cc1,.,.,.,.,78.8,118.8,RORg DNA counter=.
COc1cc(C(O)c2nc(/C=C/c3ccc(C(F)(F)F)cc3)cs2)ccc1F (stereo not given),.,.,/,.,.,/,
CCn1ccc(C(=O)Nc2sc3c(c2C(=O)OC)CCC3)n1,.,.,/,.,.,/,
CC(=O)c1ccc(NC(=O)COC(=O)c2ccccc2Sc2ccccc2C#N)cc1,.,.,.,.,55,31,RORg DNA counter=.
CCOC(=O)c1[nH]c2ccc(OC)cc2c1NC(=O)CN1CCN(c2ccccn2)CC1,/,/,.,/,/,/,
CC1(C)O[C@@H]2CC3C4CCC5=CC(=O)C=C[C@]5(C)C4[C@@H](O)C[C@]3(C)[C@]2(C(=O)CO)O1 (stereo not given in full),/,/,/,/,.,/,
COc1cccc([C@@H](NC(=O)C(F)(F)F)[C@@H]2CCCC=C2c2ccccc2)c1,/,.,/,.,.,/,
O=C(Nc1ccc(O)c(-c2nc3ccccc3s2)c1)c1cccs1,.,36,.,.,360,703,RORg DNA counter=.
Nc1ccn([C@@H]2O[C@H](C(=O)Nc3ccc(Oc4ccccc4)nc3)[C@@H](O)[C@H]2O)c(=O)n1,.,.,/,.,.,/,
CCc1nnc(NS(=O)(=O)c2ccc(NC(=S)NC(=O)c3ccncc3)cc2)s1,.,.,.,.,.,/,
Cc1cc(C)c2cc(C#N)c(SCC(=O)NCC3CCCO3)nc2c1 (stereo not given),.,.,.,.,102.7,87.5,RORg DNA counter=.
CCC(=O)Nc1cccc(NC(=S)NC(=O)c2ccccc2)c1,.,.,.,.,.,/,
CN(Cc1ccccc1)C(=O)c1ccc(NC(=O)Cc2ccc(NC(=O)C3CCCN(C(=O)CCc4ccccc4)C3)cc2)cc1 (stereo not given),.,.,/,.,.,/,
N#Cc1c(-c2cccc(F)c2)cc(-c2ccccc2)nc1Br,.,9.1,.,.,58,25,
O=C(Nc1ccc(Cl)cc1)Nc1nnc(-c2ccncc2)s1,.,.,.,.,.,/,
Cc1cc(C)c2cc(C#N)c(SCC(=O)Nc3ccc4c(c3)OCO4)nc2c1,.,.,.,.,62.4,196.3,RORg DNA counter=.
O=C(NCc1cccs1)c1ccc2sc([C@H]3C[C@H](O)[C@@H](CO)O3)nc2c1,.,.,/,.,.,/,

# High-throughput results from PubChem BioAssay.
